Reference: ChEMBL document CHEMBL1126303, “Syntheses and affinities of novel organometallic-labeled estradiol derivatives: a structure-affinity relationship” (J Med Chem, 1992)
Several values for one entry are separate records, joined by “and”; a condition that tells them apart may be missing. Equal entries are not always repeated.

The compounds below were run against Estrogen receptor (Ovis aries) (UniProt P49885+Q9TU15) (assay: Relative binding affinity against the estrogen receptor using lamb uterine cytosol as a source of receptor and [3H]-estradiol as a tracer). Settings: Uterus.
Estrogen receptor (Ovis aries), sequence (Q9TU15 whole entry, looked up, chain 1 of 2): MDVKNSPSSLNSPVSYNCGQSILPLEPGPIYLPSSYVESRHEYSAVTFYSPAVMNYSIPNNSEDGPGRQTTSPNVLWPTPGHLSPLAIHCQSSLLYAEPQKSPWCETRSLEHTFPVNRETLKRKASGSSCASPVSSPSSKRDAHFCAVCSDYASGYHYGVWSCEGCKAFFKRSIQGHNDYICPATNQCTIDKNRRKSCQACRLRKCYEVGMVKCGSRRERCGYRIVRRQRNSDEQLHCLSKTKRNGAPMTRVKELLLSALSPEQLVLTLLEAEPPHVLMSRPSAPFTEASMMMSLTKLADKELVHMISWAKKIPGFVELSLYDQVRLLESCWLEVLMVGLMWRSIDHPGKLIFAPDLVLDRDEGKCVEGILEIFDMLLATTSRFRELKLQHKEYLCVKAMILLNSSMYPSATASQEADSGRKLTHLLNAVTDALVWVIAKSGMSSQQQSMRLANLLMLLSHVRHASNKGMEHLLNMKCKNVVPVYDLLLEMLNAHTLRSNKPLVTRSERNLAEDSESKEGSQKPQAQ
Estrogen receptor (Ovis aries), sequence (P49885 whole entry, looked up, chain 2 of 2): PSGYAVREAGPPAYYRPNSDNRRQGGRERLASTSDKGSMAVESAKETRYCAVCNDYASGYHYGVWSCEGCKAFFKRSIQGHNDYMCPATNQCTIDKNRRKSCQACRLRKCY
Type: protein assay
Outline: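 Competitive radiometric binding on lamb uterine cytosol (105000g supernatant in 0.05 M Tris-HCl, 0.25 M sucrose, 0.1% β-mercaptoethanol, pH 7.4), 5 mg protein/mL. Incubated 3 h at 0 °C with 2 × 10⁻⁹ M [³H]estradiol plus competitor at nine concentrations, 1×10⁻¹⁰ to 1×10⁻⁶ M. Bound/free separated by protamine sulfate precipitation and filtration, then scintillation counting. Logit-transformed; RBA = IC50 estradiol/competitor ×100; mean of two determinations.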

**Q.** Which RBA does the source give for C[C@]12CC[C@@H]3c4ccc(O)cc4CC[C@H]3[C@@H]1CC[C@@]2(O)C#Cc1ccccc1 here?
**A.** 27%

**Q.** With C[C@]12CC[C@@H]3c4ccc(O)cc4CC[C@H]3[C@@H]1CC[C@@]2(O)c1ccccc1 as the compound, how does the RBA read?
**A.** 25%

**Q.** Which RBA does the source give for 17alpha-ferrocenyl-17beta-estradiol here?
**A.** 15%

**Q.** How did the RBA turn out when “(17-alpha(phenylethynyl)-17beta-estradiol)tricarbonylchromium” was run?
**A.** 24%

**Q.** Which RBA does the source give for “(17-alpha-phenyl-17beta-estradiol)tricarbonylchromium” here?
**A.** 11%

**Q.** Which RBA does the source give for “(17alpha)-[Cp Ruphenyl]-17beta-estradiol)][CF3SO3]” here?
**A.** 0%

**Q.** For “(alpha,beta)-[Cp Ru(17beta-estradiol)][PF6-]”, which RBA is on record?
**A.** 0.1%

**Q.** For “(alpha,beta)-[Cp*Ru(17beta-estradiol)][CF3SO3]”, which RBA is on record?
**A.** 2.9%

**Q.** With [Cp Ru(eta5-17beta-estradienonyl)] as the compound, how does the RBA read?
**A.** 0.1%

**Q.** For “alpha [Cp Ru[eta5-17beta-estradienonyl] [BF4]”, which RBA is on record?
**A.** 0.44% and 0.46%
